Assay results reported in ChEMBL document CHEMBL4406852, “Combating fluconazole-resistant fungi with novel β-azole-phenylacetone derivatives” (Eur J Med Chem, 2019).
Converted amounts (≈) assume the structure as drawn.

Key:
Candida albicans [1] = experiment: Antifungal activity against fluconazole-resistant Candida albicans CaR assessed as reduction in fungal growth incubated for 24 hrs by serial dilution method; format: functional
Outline: (§1)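 Fluconazole-resistant C. albicans clinical isolates (17# and CaR from AIDS patients; 632, 901, 904 from clinic) tested by CLSI broth dilution MIC in RPMI 1640 buffered to pH 7.0 with MOPS. Compounds dissolved in DMSO, serially diluted to final 0.03–16 or 0.125–64 μg/mL; inoculum 1–5 × 10^3 CFU/mL; 35 °C, 24 h. MIC = lowest concentration inhibiting visible growth; fluconazole and itraconazole as controls.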

Candida albicans [2] = experiment: Antifungal activity against Candida albicans SC5314 assessed as reduction in fungal growth incubated for 24 hrs by serial dilution method; format: functional; settings: SC5314, 24 h
Outline: (§2)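 MIC by CLSI broth microdilution in RPMI 1640 buffered to pH 7.0 with MOPS. Compounds dissolved in DMSO and serially diluted to final 0.03–16 or 0.125–64 µg/mL. Inoculum 1–5 × 10^3 CFU/mL. Incubation 35 °C, 24 h. Drug-free growth and fungus-free blank controls. MIC is the lowest concentration preventing visible growth.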

Candida albicans [3] = experiment: Antifungal activity against Candida albicans GIM 2.194 assessed as reduction in fungal growth incubated for 24 hrs by serial dilution method; format: functional; settings: GIM 2.194, 24 h; outline: as §2
Candida tropicalis = experiment: Antifungal activity against Candida tropicalis GIM 2.183 assessed as reduction in fungal growth incubated for 24 hrs by serial dilution method; format: functional; settings: GIM 2.183, 24 h; outline: as §2
Nakaseomyces glabratus = experiment: Antifungal activity against Candida glabrata assessed as reduction in fungal growth incubated for 24 hrs by serial dilution method; format: functional; outline: as §2
Candida parapsilosis = experiment: Antifungal activity against Candida parapsilosis GIM 2.190 assessed as reduction in fungal growth incubated for 24 hrs by serial dilution method; format: functional; settings: Lodderomyces parapsilosis, GIM 2.190, 24 h; outline: as §2
Candida albicans [4] = experiment: Antifungal activity against fluconazole-resistant Candida albicans 17 assessed as reduction in fungal growth incubated for 24 hrs by serial dilution method; format: functional; settings: Candida albicans, 17, 24 h; outline: as §1
Candida albicans [5] = experiment: Antifungal activity against fluconazole-resistant Candida albicans 632 assessed as reduction in fungal growth incubated for 24 hrs by serial dilution method; format: functional; settings: Candida albicans, 632, 24 h; outline: as §1
Candida albicans [6] = experiment: Antifungal activity against fluconazole-resistant Candida albicans 901 assessed as reduction in fungal growth incubated for 24 hrs by serial dilution method; format: functional; settings: Candida albicans, 901, 24 h; outline: as §1
Candida albicans [7] = experiment: Antifungal activity against fluconazole-resistant Candida albicans 904 assessed as reduction in fungal growth incubated for 24 hrs by serial dilution method; format: functional; settings: Candida albicans, 904, 24 h; outline: as §1
[8] = Cytotoxicity against human A549 cells assessed as cell survival at 0.08 uM/l incubated for 24 hrs by MTT assay relative to control; format: cell-based; settings: read-out: Activity
Outline: (§3)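 A549 cells were seeded at 3000 per well in RPMI 1640 and held 16 h at 37 °C, 5% CO2. Medium was then replaced with medium holding DMSO-dissolved compound at final 0.08, 0.4, 2.0 or 10 µM/L and incubated 24 h. MTT was added for 4 h and absorbance read at 490 nm to give survival.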

[9] = Cytotoxicity against human A549 cells assessed as cell survival at 0.4 uM/l incubated for 24 hrs by MTT assay relative to control; format: cell-based; settings: read-out: Activity; outline: as §3
[10] = Cytotoxicity against human A549 cells assessed as cell survival at 2 uM/l incubated for 24 hrs by MTT assay relative to control; format: cell-based; settings: read-out: Activity; outline: as §3
[11] = Cytotoxicity against human A549 cells assessed as cell survival at 10 uM/l incubated for 24 hrs by MTT assay relative to control; format: cell-based; settings: read-out: Activity; outline: as §3
[12] = target: T1, Lanosterol 14-alpha demethylase (Candida albicans (strain SC5314 / ATCC MYA-2876) (Yeast), UniProt P10613); experiment: Inhibition of Candida albicans CYP51 assessed as increase in lanosterol level at 0.015 ug/ml incubated for 18 hrs by GC/MS analysis relative to control; parameters: scale not given: the % may be the effect or the level left
Outline: (§4)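 C. albicans SC5314 was grown in RPMI 1640 with 0.015 µg/mL compound, or fluconazole 0.25 µg/mL, about 18 h at 30 °C with shaking at 200 rpm. Cells were pelleted and washed with PBS, then saponified 60 min at 80 °C in ethanol/pyrogallol/60% KOH. Nonsaponifiable sterols were extracted three times with heptane and analysed by GC-MS.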

[13] = target: T1, Lanosterol 14-alpha demethylase; experiment: Inhibition of Candida albicans CYP51 assessed as ergosterol level at 0.015 ug/ml incubated for 18 hrs by GC/MS analysis (reference value: 100%); parameters: scale not given: the % may be the effect or the level left; outline: as §4
[14] = target: T1, Lanosterol 14-alpha demethylase; experiment: Inhibition of Candida albicans CYP51 assessed as increase in eburicol level at 0.015 ug/ml incubated for 18 hrs by GC/MS analysis relative to control; parameters: scale not given: the % may be the effect or the level left; outline: as §4
[15] = target: T1, Lanosterol 14-alpha demethylase; experiment: Inhibition of Candida albicans CYP51 assessed as increase in 14alpha-methyl ergosta-8,24(28)-dien-3beta,6alpha-diol level at 0.015 ug/ml incubated for 18 hrs by GC/MS analysis relative to control; parameters: scale not given: the % may be the effect or the level left; outline: as §4
[16] = target: T1, Lanosterol 14-alpha demethylase; experiment: Inhibition of Candida albicans CYP51 assessed as increase in sterol level at 0.015 ug/ml incubated for 18 hrs by GC/MS analysis relative to control; parameters: scale not given: the % may be the effect or the level left; outline: as §4
[17] = target: T1, Lanosterol 14-alpha demethylase; experiment: Inhibition of Candida albicans CYP51 assessed as increase in lanosterol level at 0.25 ug/ml incubated for 18 hrs by GC/MS analysis relative to control; parameters: scale not given: the % may be the effect or the level left
Outline: (§5)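 Candida albicans SC5314 grown in RPMI 1640 with agitation (200 rpm) for ~18 h at 30 °C, with 0.25 µg/mL fluconazole as a comparator alongside the test compound. Cells were pelleted (3000g, 10 min), PBS-washed thrice, and saponified 60 min at 80 °C in ethanol, ethanolic pyrogallol and 60% KOH. Nonsaponifiable sterols were extracted thrice with heptane and profiled by GC-MS.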

[18] = target: T1, Lanosterol 14-alpha demethylase; experiment: Inhibition of Candida albicans CYP51 assessed as ergosterol level at 0.25 ug/ml incubated for 18 hrs by GC/MS analysis (reference value: 100%); parameters: scale not given: the % may be the effect or the level left; outline: as §5
[19] = target: T1, Lanosterol 14-alpha demethylase; experiment: Inhibition of Candida albicans CYP51 assessed as increase in eburicol level at 0.25 ug/ml incubated for 18 hrs by GC/MS analysis relative to control; parameters: scale not given: the % may be the effect or the level left; outline: as §5
[20] = target: T1, Lanosterol 14-alpha demethylase; experiment: Inhibition of Candida albicans CYP51 assessed as increase in 14alpha-methyl ergosta-8,24(28)-dien-3beta,6alpha-diol level at 0.25 ug/ml incubated for 18 hrs by GC/MS analysis relative to control; parameters: scale not given: the % may be the effect or the level left; outline: as §5
[21] = target: T1, Lanosterol 14-alpha demethylase; experiment: Inhibition of Candida albicans CYP51 assessed as increase in sterol level at 0.25 ug/ml incubated for 18 hrs by GC/MS analysis relative to control; parameters: scale not given: the % may be the effect or the level left; outline: as §5

T1 sequence (P10613 whole entry): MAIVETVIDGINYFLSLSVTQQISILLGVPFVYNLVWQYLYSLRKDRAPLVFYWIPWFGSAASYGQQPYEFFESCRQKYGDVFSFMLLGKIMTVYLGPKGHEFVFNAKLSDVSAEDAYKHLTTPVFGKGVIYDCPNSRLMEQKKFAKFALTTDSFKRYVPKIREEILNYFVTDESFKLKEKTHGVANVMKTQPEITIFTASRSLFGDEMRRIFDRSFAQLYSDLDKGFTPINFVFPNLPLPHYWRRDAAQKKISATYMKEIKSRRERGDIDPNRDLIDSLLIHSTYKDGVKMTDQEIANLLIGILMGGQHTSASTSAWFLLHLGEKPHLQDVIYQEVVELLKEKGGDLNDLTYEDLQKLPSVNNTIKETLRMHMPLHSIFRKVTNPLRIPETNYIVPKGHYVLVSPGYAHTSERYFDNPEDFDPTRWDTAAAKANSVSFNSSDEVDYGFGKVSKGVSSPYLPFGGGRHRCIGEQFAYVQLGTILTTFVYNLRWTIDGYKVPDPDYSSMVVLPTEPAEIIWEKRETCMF

Row | SMILES | MIC (Candida albicans [1]) | MIC (Candida albicans [2]) | MIC (Candida albicans [3]) | MIC (Candida tropicalis) | MIC (Nakaseomyces glabratus) | MIC (Candida parapsilosis) | MIC (Candida albicans [4]) | MIC (Candida albicans [5]) | MIC (Candida albicans [6]) | MIC (Candida albicans [7]) | viability at 24 h, 0.08 µM [8] | viability at 24 h, 0.4 µM [9] | viability at 24 h, 2 µM [10] | viability at 24 h, 10 µM [11] | further results
1 | O=C(NC(Cn1ccnc1)C(=O)c1ccccc1F)c1ccc(-c2ccccc2)cc1 (stereo not given) | 1 µg/mL (≈ 2.42 µM) | 0.125 µg/mL (≈ 0.302 µM) | 0.125 µg/mL (≈ 0.302 µM) | 1 µg/mL (≈ 2.42 µM) | 2 µg/mL (≈ 4.84 µM) | 0.125 µg/mL (≈ 0.302 µM) | 8 µg/mL (≈ 19.3 µM) | 0.5 µg/mL (≈ 1.21 µM) | 0.25 µg/mL (≈ 0.605 µM) | < 0.125 µg/mL | 100% | 100% | 100% | 100% | –
2 | Cc1ccc(C(=O)C(Cn2ccnc2)NC(=O)c2ccc(-c3ccccc3)c(F)c2)cc1 (stereo not given) | 1 µg/mL (≈ 2.34 µM) | 0.03 µg/mL (≈ 0.0702 µM) | 0.06 µg/mL (≈ 0.14 µM) | 0.03 µg/mL (≈ 0.0702 µM) | 0.125 µg/mL (≈ 0.292 µM) | 0.125 µg/mL (≈ 0.292 µM) | 2 µg/mL (≈ 4.68 µM) | 16 µg/mL (≈ 37.4 µM) | 16 µg/mL (≈ 37.4 µM) | 16 µg/mL (≈ 37.4 µM) | 100% | 100% | 97% | 92.5% | Activity [12]: 23.17%; Activity [13]: 41.99%; Activity [14]: 9.56%; Activity [15]: 13.26%; Activity [16]: 3.04 to 5.85%
3 | O=C(NC(Cn1ccnc1)C(=O)c1cccc(Cl)c1)c1ccc(-c2ccccc2)cc1 (stereo not given) | > 64 µg/mL | 0.03 µg/mL (≈ 0.0698 µM) | 0.06 µg/mL (≈ 0.14 µM) | 0.03 µg/mL (≈ 0.0698 µM) | 0.125 µg/mL (≈ 0.291 µM) | 0.125 µg/mL (≈ 0.291 µM) | > 64 µg/mL | 4 µg/mL (≈ 9.3 µM) | 1 µg/mL (≈ 2.33 µM) | 4 µg/mL (≈ 9.3 µM) | 100% | 97.4% | 97.2% | 96.3% | –
4 | O=C(NC(Cn1ccnc1)C(=O)c1ccc(F)cc1)c1ccc(-c2ccccc2)cc1F (stereo not given) | 2 µg/mL (≈ 4.64 µM) | 0.06 µg/mL (≈ 0.139 µM) | 0.25 µg/mL (≈ 0.579 µM) | 0.125 µg/mL (≈ 0.29 µM) | 0.125 µg/mL (≈ 0.29 µM) | 0.125 µg/mL (≈ 0.29 µM) | 2 µg/mL (≈ 4.64 µM) | > 64 µg/mL | > 64 µg/mL | 8 µg/mL (≈ 18.5 µM) | 100% | 100% | 100% | 86.8% | –
5 | OC(Cn1cncn1)(Cn1cncn1)c1ccc(F)cc1F [FLUCONAZOLE] | > 64 µg/mL | 0.5 µg/mL (≈ 1.63 µM) | 2 µg/mL (≈ 6.53 µM) | 0.5 µg/mL (≈ 1.63 µM) | 4 µg/mL (≈ 13.1 µM) | 2 µg/mL (≈ 6.53 µM) | > 64 µg/mL | > 64 µg/mL | > 64 µg/mL | > 64 µg/mL | 100% | 99.1% | 95.7% | 95.3% | Activity [17]: 16.74%; Activity [18]: 63%; Activity [19]: 4.27%; Activity [20]: 5.15%; Activity [21]: 1.54 to 5.07%
